Laboratory results from ChEMBL document CHEMBL3259705, “Geranyl and neryl triazole bisphosphonates as inhibitors of geranylgeranyl diphosphate synthase” (Bioorg Med Chem, 2014).
pIC50: −log10 of the molar value. One block for each compound: values may come before it. Calls of active or inactive are those of the source. The rule behind the calls is not given here.

What was measured:
[1] = target: T1, Geranylgeranyl pyrophosphate synthase (Homo sapiens) (UniProt O95749); settings: RPMI-8226, 1 uM
T1 sequence (whole entry): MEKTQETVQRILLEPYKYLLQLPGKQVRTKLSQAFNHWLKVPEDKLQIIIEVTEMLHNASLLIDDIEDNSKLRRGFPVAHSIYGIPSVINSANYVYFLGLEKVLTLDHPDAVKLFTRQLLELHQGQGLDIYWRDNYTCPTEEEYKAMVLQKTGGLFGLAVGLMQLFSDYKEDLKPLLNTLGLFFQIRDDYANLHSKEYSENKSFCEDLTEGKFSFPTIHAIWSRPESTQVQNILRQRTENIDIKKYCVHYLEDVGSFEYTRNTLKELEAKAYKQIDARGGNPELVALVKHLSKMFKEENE

[2] = target: T1, Geranylgeranyl pyrophosphate synthase (Homo sapiens); assay: Inhibition of GGDPS in human RPMI-8226 cells assessed as disruption of Rap1a geranylgeranylation at 10 uM after 48 hrs by western blot analysis; type: cell-based
Method in brief: (§1)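 RPMI-8226 human myeloma cells exposed 48 h to test agent. For Rap1a, RIPA whole-cell lysate probed with an antibody recognising only unmodified Rap1a, β-tubulin as loading control. Rab6 read from Triton X-114 aqueous versus detergent fractions, with β-tubulin for aqueous and calnexin for detergent loading. Equal protein by BCA, SDS-PAGE/immunoblot with ECL. Blots representative of two independent experiments.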

[3] = target: Geranylgeranyl transferase type I (Homo sapiens, UniProt P49354+P53609); assay: Inhibition of recombinant GGTase 1 (unknown origin) assessed as decrease in prenylated fluorescent peptides level using dansyl-GCVLS and GGPP as substrate after 1 hr by HPLC-fluorescence detection analysis
Method in brief: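 Reaction started by adding 12 nM recombinant GGTase I to pH 7.5 Tris buffer with DTT, 5 mM MgCl2, 50 µM ZnCl2, 10 mM KCl, 0.04% DDM, 10 µM GGPP and 7 µM dansyl-GCVLS. Incubated 1 h at 30 °C, then acid-acetonitrile quench. Prenylated peptide measured by HPLC with fluorescence. IC50 from concentration-response curves.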

[4] = target: T1, Geranylgeranyl pyrophosphate synthase (Homo sapiens); settings: RPMI-8226, 1 uM; remark: listed apart in the source
[5] = target: T1, Geranylgeranyl pyrophosphate synthase (Homo sapiens); settings: RPMI-8226, 10 uM
[6] = target: T2, Farnesyl pyrophosphate synthase (Homo sapiens) (UniProt P14324); assay: Inhibition of FDPS in human RPMI-8226 cells assessed as disruption of Ras farnesylation after 48 hrs by western blot analysis; type: cell-based
T2 sequence (whole entry): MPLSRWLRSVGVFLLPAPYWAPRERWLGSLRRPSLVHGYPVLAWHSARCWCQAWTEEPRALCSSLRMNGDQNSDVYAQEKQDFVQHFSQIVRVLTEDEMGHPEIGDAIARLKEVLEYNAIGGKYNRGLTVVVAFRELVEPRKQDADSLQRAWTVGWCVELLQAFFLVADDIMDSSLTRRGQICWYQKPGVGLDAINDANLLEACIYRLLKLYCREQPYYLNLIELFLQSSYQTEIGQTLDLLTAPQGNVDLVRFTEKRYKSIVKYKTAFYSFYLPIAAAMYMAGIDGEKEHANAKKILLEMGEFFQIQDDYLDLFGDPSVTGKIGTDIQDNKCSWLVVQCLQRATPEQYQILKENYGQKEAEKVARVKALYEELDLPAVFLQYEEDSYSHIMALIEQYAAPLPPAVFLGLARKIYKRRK

[7] = target: Protein farnesyltransferase (Homo sapiens, UniProt P49354+P49356); assay: Inhibition of recombinant FTase (unknown origin) assessed as decrease in prenylated fluorescent peptides level using dansyl-GCVLS and FPP as substrate after 1 hr by HPLC-fluorescence detection analysis; type: protein-complex assay
Method in brief: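 3 nM recombinant FTase started reaction in pH 7.5 Tris buffer with DTT, 10 mM MgCl2, 10 µM ZnCl2, 0.04% DDM, plus 10 µM FPP and 5 µM dansyl-GCVLS. Run 1 h at 30 °C, stopped with acetonitrile/5% HCl, centrifuged. Prenylated peptide quantified by HPLC-fluorescence. IC50 taken from concentration-response curves.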

[8] = Inhibition of recombinant GGTase 2 (unknown origin) using recombinant Rab1A and [3H]GGPP as substrate after 20 mins by liquid scintillation counting analysis in presence of recombinant REP-2; set-up: species or system Homo sapiens
Method in brief: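 30 nM recombinant GGTase II with 2 µM His-tagged Rab1A (E. coli-expressed, Ni-NTA purified) and 1 µM REP-2 in HEPES buffer with MgCl2, DTT, NP-40. Started with 5 µM [3H]-GGPP, 20 min at 37 °C, ended with HCl/EtOH. Filtered on P-81 paper, washed and scintillation counted. Tested up to 1 mM.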

[9] = target: T3, Farnesyl pyrophosphate synthase (Homo sapiens, UniProt P14324); assay: Inhibition of recombinant FDPS (unknown origin) assessed as decrease in radiolabeld […] level using GPP and [14C]IPP as substrate treated with enzyme for 10 mins prior to substrate challenge for 30 mins by liquid scintillation counting analysis
T3 sequence (P14324 whole entry): T2 sequence (whole entry)
Method in brief: (§2)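 Enzyme (10 nM FDPS or 20 nM GGDPS) preincubated with compound 10 min at room temperature in 50 mM Tris-HCl pH 7.7, 20 mM MgCl2, 5 mM TCEP, 5 µg/mL BSA. Started with 10 µM GPP (FDPS) or 10 µM FPP (GGDPS) plus 10 µM [14C]-IPP; 37 °C, 30 min. Stopped with saturated NaCl, butanol-extracted, counted. IC50 from concentration-response curves.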

[10] = target: T1, Geranylgeranyl pyrophosphate synthase (Homo sapiens); settings: RPMI-8226, 1 uM; remark: listed apart in the source
[11] = target: T1, Geranylgeranyl pyrophosphate synthase (Homo sapiens); settings: RPMI-8226, 10 uM; remark: listed apart in the source
[12] = target: T1, Geranylgeranyl pyrophosphate synthase (Homo sapiens); settings: RPMI-8226, 10 uM; remark: listed apart in the source
[13] = target: T1, Geranylgeranyl pyrophosphate synthase (Homo sapiens); settings: RPMI-8226, 10 uM; remark: listed apart in the source
[14] = target: T1, Geranylgeranyl pyrophosphate synthase (Homo sapiens); assay: Inhibition of GGDPS in human RPMI-8226 cells assessed as disruption of Rab6 geranylgeranylation at 10 uM after 48 hrs by western blot analysis; type: cell-based
Method in brief: as §1

[15] = target: T4, 3-hydroxy-3-methylglutaryl-coenzyme A reductase (Homo sapiens) (UniProt P04035); assay: Inhibition of HMG-coA reductase in human RPMI-8226 cells assessed as disruption of Rap1a geranylgeranylation at 10 uM after 48 hrs by western blot analysis in presence of 1 mM mevalonate; type: cell-based
T4 sequence (whole entry): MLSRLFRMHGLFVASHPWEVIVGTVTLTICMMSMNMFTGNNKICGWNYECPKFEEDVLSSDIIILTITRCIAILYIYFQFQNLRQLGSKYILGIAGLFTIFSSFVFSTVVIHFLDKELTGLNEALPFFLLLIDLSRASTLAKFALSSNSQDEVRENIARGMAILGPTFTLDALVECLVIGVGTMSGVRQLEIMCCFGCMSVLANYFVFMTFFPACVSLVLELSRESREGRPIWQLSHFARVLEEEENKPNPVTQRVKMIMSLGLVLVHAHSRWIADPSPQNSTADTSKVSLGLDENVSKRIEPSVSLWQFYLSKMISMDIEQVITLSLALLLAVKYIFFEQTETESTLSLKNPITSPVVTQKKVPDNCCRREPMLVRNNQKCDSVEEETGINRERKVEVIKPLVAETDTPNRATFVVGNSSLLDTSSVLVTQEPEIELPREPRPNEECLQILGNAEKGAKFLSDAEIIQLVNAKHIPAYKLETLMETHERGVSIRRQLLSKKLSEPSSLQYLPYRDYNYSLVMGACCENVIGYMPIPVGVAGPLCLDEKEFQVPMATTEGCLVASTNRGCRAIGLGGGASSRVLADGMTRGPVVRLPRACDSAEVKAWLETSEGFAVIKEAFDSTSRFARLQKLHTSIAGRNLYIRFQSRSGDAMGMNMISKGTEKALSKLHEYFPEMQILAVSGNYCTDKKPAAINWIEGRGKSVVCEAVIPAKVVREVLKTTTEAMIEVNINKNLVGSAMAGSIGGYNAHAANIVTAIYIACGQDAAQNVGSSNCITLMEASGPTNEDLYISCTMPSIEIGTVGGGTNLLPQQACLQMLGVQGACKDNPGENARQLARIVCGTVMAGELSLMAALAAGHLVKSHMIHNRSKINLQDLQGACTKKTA
Method in brief: (§3)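 RPMI-8226 cells held 48 h with 10 µM inhibitor, with or without isoprenoid add-back (1 mM mevalonate, 10 µM FPP or 10 µM GGPP). RIPA whole-cell lysate immunoblotted with an antibody detecting only unmodified Rap1a, β-tubulin as loading control. Protein equalised by BCA. Two independent experiments.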

[16] = target: T4, 3-hydroxy-3-methylglutaryl-coenzyme A reductase (Homo sapiens); assay: Inhibition of HMG-coA reductase in human RPMI-8226 cells assessed as disruption of Rap1a geranylgeranylation at 10 uM after 48 hrs by western blot analysis; type: cell-based
Method in brief: as §3

[17] = target: T4, 3-hydroxy-3-methylglutaryl-coenzyme A reductase (Homo sapiens); assay: Inhibition of HMG-coA reductase in human RPMI-8226 cells assessed as disruption of Rap1a geranylgeranylation at 10 uM after 48 hrs by western blot analysis in presence of 10 uM GGPP; type: cell-based
Method in brief: as §3

[18] = target: T5, Geranylgeranyl pyrophosphate synthase (Homo sapiens, UniProt O95749); assay: Inhibition of recombinant GGDPS (unknown origin) assessed as decrease in radiolabeld GGPP level using FPP and [14C]IPP as substrate treated with enzyme for 10 mins prior to substrate challenge for 30 mins by liquid scintillation counting analysis
T5 sequence (O95749 whole entry): T1 sequence (whole entry)
Method in brief: as §2

Structure (SMILES): CC(C)=CCC/C(C)=C/Cn1cc(CC(P(=O)(O)O)P(=O)(O)O)nn1
inhibition [1]: inactive
disruption of Rap1a geranylgeranylation (active/not active) [2]: Active
pIC50 [3]: 3.47
inhibition [4]: inactive
inhibition [5]: inactive
inhibition [6]: inactive
pIC50 [7]: < 3.30
pIC50 [8]: < 3.00
pIC50 [9]: 4.24

Structure (SMILES): CC(C)=CCC/C(C)=C\Cn1cc(CC(P(=O)(O)O)P(=O)(O)O)nn1
inhibition [1]: Active
disruption of Rap1a geranylgeranylation (active/not active) [2]: Active
pIC50 [3]: 3.30
inhibition [10]: Active
inhibition [4]: Active
inhibition [11]: Active
inhibition [12]: inactive
inhibition [5]: Active
inhibition [6]: inactive
pIC50 [7]: 3.40
inhibition [13]: Active
pIC50 [8]: < 3.00
disruption of Rab6 geranylgeranylation (active/not active) [14]: Active
pIC50 [9]: 4.10

disruption of Rap1a geranylgeranylation (active/not active) [2]: Active
inhibition [5]: Active
inhibition [6]: inactive
disruption of Rab6 geranylgeranylation (active/not active) [14]: Active
Structure (SMILES): CC(C)=CCC/C(C)=C/CC(C/C=C(\C)CCC=C(C)C)(P(=O)(O)O)P(=O)(O)O

inhibition [15]: inactive
inhibition [16]: Active
inhibition [17]: inactive
Structure (SMILES): CC[C@H](C)C(=O)O[C@H]1C[C@@H](C)C=C2C=C[C@H](C)[C@H](CC[C@@H]3C[C@@H](O)CC(=O)O3)[C@H]21

Structure (SMILES): CC(C)=CCC[C@]1(C)O[C@@H]1Cn1cc(CC(P(=O)(O)O)P(=O)(O)O)nn1 (racemic)
pIC50 [18]: 4.77
disruption of Rap1a geranylgeranylation (active/not active) [2]: inactive
pIC50 [3]: 3.52
inhibition [6]: inactive
pIC50 [7]: 3.47
pIC50 [8]: < 3.00
disruption of Rab6 geranylgeranylation (active/not active) [14]: inactive
pIC50 [9]: 4.33

Structure (SMILES): CC(C)=CCCC(C)=CCn1cc(CC(P(=O)(O)O)P(=O)(O)O)nn1 (mixture of isomers)
inhibition [1]: Active
disruption of Rap1a geranylgeranylation (active/not active) [2]: Active
pIC50 [3]: 3.70
inhibition [4]: Active
inhibition [5]: Active
inhibition [6]: inactive
pIC50 [7]: 3.30
pIC50 [8]: < 3.00
disruption of Rab6 geranylgeranylation (active/not active) [14]: Active
pIC50 [9]: 4.08

Structure (SMILES): CC(C)=CCC[C@@]1(C)O[C@@H]1Cn1cc(CC(P(=O)(O)O)P(=O)(O)O)nn1 (racemic)
pIC50 [18]: 4.64
disruption of Rap1a geranylgeranylation (active/not active) [2]: inactive
pIC50 [3]: 3.30
inhibition [6]: inactive
pIC50 [7]: 3.40
pIC50 [8]: < 3.00
disruption of Rab6 geranylgeranylation (active/not active) [14]: inactive
pIC50 [9]: 4.48
